According to ChEMBL document CHEMBL1138555, “N-acylated and N,N'-diacylated imidazolidine-2-thione derivatives and N,N'-diacylated tetrahydropyrimidine-2(1H)-thione analogues: synthesis and antiproliferative activity” (Eur J Med Chem, 2009):

Assays:
MT4 = assay: Antiproliferative activity against human MT4 cells assessed as reduction of growth by MTT assay; type: functional, cell-based
Summary of the method: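 MT-4 lymphoblastoid T cells (ATCC) in RPMI 1640 with 10% FCS, penicillin/streptomycin, checked for mycoplasma. 1 × 10⁴ mock-infected cells per well with serial dilutions from a 100 mM DMSO stock. Incubated 4 days at 37 °C, viable cells counted by MTT. IC50 versus untreated controls by linear regression. Mean of three separate experiments.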

CCRF-CEM = assay: Growth inhibition of human CCRF-CEM cells after 48 hrs by sulforhodamine B assay; type: functional
Summary of the method: (§1)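 NCI screen panel. Five 10-fold concentrations from 10^-4 to 10^-8 M. Exposure for the last 48 h of a 72 h incubation. Growth estimated by sulforhodamine B protein assay. GI50 is the concentration giving 50% growth inhibition. Where that level was not reached or was exceeded, the value is given as above or below the highest or lowest concentration tested.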

HL-60(TB) = assay: Growth inhibition of human HL-60(TB) cells after 48 hrs by sulforhodamine B assay; type: functional; conditions: HL-60, 48 h
Summary of the method: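 NCI 60-cell-line screen protocol: cells exposed to compound at five 10-fold dilutions from 10^-4 to 10^-8 M for the last 48 h of a 72 h incubation. Sulforhodamine B protein assay estimated viability/growth. GI50 (50% growth inhibition) derived; where not reached or exceeded, reported as greater or less than the highest or lowest concentration tested.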

K562 = assay: Growth inhibition of human K562 cells after 48 hrs by sulforhodamine B assay; type: functional; conditions: K562, 48 h; summary of the method: as §1
MOLT-4 = assay: Growth inhibition of human MOLT4 cells after 48 hrs by sulforhodamine B assay; type: functional; conditions: MOLT-4, 48 h; summary of the method: as §1
[1] = Growth inhibition of human […] cells after 48 hrs by sulforhodamine B assay; type: functional; summary of the method: as §1
SR = assay: Growth inhibition of human SR cells after 48 hrs by sulforhodamine B assay; type: functional
Summary of the method: (§2)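 NCI in vitro panel screen. Compounds tested at five 10-fold dilutions, 10^-4 to 10^-8 M. Cells in 96-well plates were exposed for the last 48 h of a 72 h incubation. Viability/growth was read by sulforhodamine B protein assay. GI50 is the concentration giving 50% growth inhibition. Values beyond the tested range are reported as greater or less than the maximum or minimum concentration.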

A549 = assay: Growth inhibition of human A549 cells after 48 hrs by sulforhodamine B assay; type: functional; conditions: A549, 48 h; summary of the method: as §1
EKVX = assay: Growth inhibition of human EKVX cells after 48 hrs by sulforhodamine B assay; type: functional; summary of the method: as §1
HOP-62 = assay: Growth inhibition of human HOP62 cells after 48 hrs by sulforhodamine B assay; type: functional; conditions: HOP-62, 48 h; summary of the method: as §1
HOP-92 = assay: Growth inhibition of human HOP92 cells after 48 hrs by sulforhodamine B assay; type: functional; conditions: HOP-92, 48 h; summary of the method: as §1
NCI-H23 = assay: Growth inhibition of human NCI-H23 cells after 48 hrs by sulforhodamine B assay; type: functional; conditions: NCI-H23, 48 h; summary of the method: as §1
NCI-H322M = assay: Growth inhibition of human NCI-H322M cells after 48 hrs by sulforhodamine B assay; type: functional; summary of the method: as §1
NCI-H460 = assay: Growth inhibition of human NCI-H460 cells after 48 hrs by sulforhodamine B assay; type: functional; conditions: NCI-H460, 48 h; summary of the method: as §1
COLO 205 = assay: Growth inhibition of human COLO205 cells after 48 hrs by sulforhodamine B assay; type: functional; conditions: COLO 205, 48 h; summary of the method: as §1
HCT-116 = assay: Growth inhibition of human HCT116 cells after 48 hrs by sulforhodamine B assay; type: functional; conditions: HCT-116, 48 h; summary of the method: as §1
HCT-15 = assay: Growth inhibition of human HCT15 cells after 48 hrs by sulforhodamine B assay; type: functional; conditions: HCT-15, 48 h; summary of the method: as §1
HT-29 = assay: Growth inhibition of human HT-29 cells after 48 hrs by sulforhodamine B assay; type: functional; conditions: HT-29, 48 h; summary of the method: as §1
KM12 = assay: Growth inhibition of human KM12 cells after 48 hrs by sulforhodamine B assay; type: functional; conditions: KM12, 48 h; summary of the method: as §1
SW-620 = assay: Growth inhibition of human SW620 cells after 48 hrs by sulforhodamine B assay; type: functional; conditions: SW-620, 48 h; summary of the method: as §2
SF-268 = assay: Growth inhibition of human SF268 cells after 48 hrs by sulforhodamine B assay; type: functional; conditions: SF-268, 48 h; summary of the method: as §1
SF-295 = assay: Growth inhibition of human SF295 cells after 48 hrs by sulforhodamine B assay; type: functional; conditions: SF-295, 48 h; summary of the method: as §1
SNB-19 = assay: Growth inhibition of human SNB19 cells after 48 hrs by sulforhodamine B assay; type: functional; conditions: SNB-19, 48 h; summary of the method: as §2
SNB-75 = assay: Growth inhibition of human SNB75 cells after 48 hrs by sulforhodamine B assay; type: functional; conditions: SNB-75, 48 h; summary of the method: as §2
U-251 = assay: Growth inhibition of human U251 cells after 48 hrs by sulforhodamine B assay; type: functional; conditions: U-251, 48 h; summary of the method: as §2
LOX IMVI = assay: Growth inhibition of human LOXIMVI cells after 48 hrs by sulforhodamine B assay; type: functional; summary of the method: as §1
Malme-3M = assay: Growth inhibition of human MALME-3M cells after 48 hrs by sulforhodamine B assay; type: functional; summary of the method: as §1
M14 = assay: Growth inhibition of human M14 cells after 48 hrs by sulforhodamine B assay; type: functional; conditions: M14, 48 h; summary of the method: as §1
SK-MEL-28 = assay: Growth inhibition of human SK-MEL-28 cells after 48 hrs by sulforhodamine B assay; type: functional; conditions: SK-MEL-28, 48 h; summary of the method: as §1
SK-MEL-5 = assay: Growth inhibition of human SK-MEL-5 cells after 48 hrs by sulforhodamine B assay; type: functional; conditions: SK-MEL-5, 48 h; summary of the method: as §1
UACC-62 = assay: Growth inhibition of human UACC62 cells after 48 hrs by sulforhodamine B assay; type: functional; conditions: UACC-62, 48 h; summary of the method: as §2
OVCAR-3 = assay: Growth inhibition of human OVCAR-3 cells after 48 hrs by sulforhodamine B assay; type: functional; conditions: OVCAR-3, 48 h; summary of the method: as §1
OVCAR-4 = assay: Growth inhibition of human OVCAR4 cells after 48 hrs by sulforhodamine B assay; type: functional; conditions: OVCAR-4, 48 h; summary of the method: as §1
OVCAR-8 = assay: Growth inhibition of human OVCAR8 cells after 48 hrs by sulforhodamine B assay; type: functional; conditions: OVCAR-8, 48 h; summary of the method: as §1
SK-OV-3 = assay: Growth inhibition of human SKOV3 cells after 48 hrs by sulforhodamine B assay; type: functional; conditions: SK-OV-3, 48 h; summary of the method: as §1
786-0 = assay: Growth inhibition of human 786-0 cells after 48 hrs by sulforhodamine B assay; type: functional; conditions: 786-0, 48 h; summary of the method: as §1
ACHN = assay: Growth inhibition of human ACHN cells after 48 hrs by sulforhodamine B assay; type: functional; summary of the method: as §1
CAKI-1 = assay: Growth inhibition of human Caki1 cells after 48 hrs by sulforhodamine B assay; type: functional; conditions: CAKI-1, 48 h; summary of the method: as §1
SN12C = assay: Growth inhibition of human SN12C cells after 48 hrs by sulforhodamine B assay; type: functional; summary of the method: as §2
TK-10 = assay: Growth inhibition of human TK10 cells after 48 hrs by sulforhodamine B assay; type: functional; conditions: TK-10, 48 h; summary of the method: as §2
UO-31 = assay: Growth inhibition of human UO31 cells after 48 hrs by sulforhodamine B assay; type: functional; conditions: UO-31, 48 h; summary of the method: as §2
PC-3 = assay: Growth inhibition of human PC3 cells after 48 hrs by sulforhodamine B assay; type: functional; conditions: PC-3, 48 h; summary of the method: as §1
DU-145 = assay: Growth inhibition of human DU145 cells after 48 hrs by sulforhodamine B assay; type: functional; conditions: DU-145, 48 h; summary of the method: as §1
MDA-MB-231 = assay: Growth inhibition of human MDA-MB-231 cells after 48 hrs by sulforhodamine B assay; type: functional; conditions: MDA-MB-231, 48 h; summary of the method: as §1
MDA-MB-435 = assay: Growth inhibition of human MDA-MB-435 cells after 48 hrs by sulforhodamine B assay; type: functional; conditions: MDA-MB-435, 48 h; summary of the method: as §1
BT-549 = assay: Growth inhibition of human BT549 cells after 48 hrs by sulforhodamine B assay; type: functional; conditions: BT-549, 48 h; summary of the method: as §1
T47D = assay: Growth inhibition of human T47D cells after 48 hrs by sulforhodamine B assay; type: functional; summary of the method: as §2

## CCOC(=O)/C(=C/N1CCN(C(=O)c2ccco2)C1=S)C(=O)c1ccccc1
MT4
  IC50: 4 µM
CCRF-CEM
  GI50: 15.6 µM
HL-60(TB)
  GI50: 14.9 µM
K562
  GI50: 17.7 µM
MOLT-4
  GI50: 19.6 µM
[1]
  GI50: 12.4 µM
SR
  GI50: 2.4 µM
A549
  GI50: 11.6 µM
EKVX
  GI50: 9.5 µM
HOP-62
  GI50: 17.3 µM
HOP-92
  GI50: 23 µM
NCI-H23
  GI50: 7.7 µM
NCI-H322M
  GI50: 14.2 µM
NCI-H460
  GI50: 4.9 µM
COLO 205
  GI50: 19.2 µM
HCT-116
  GI50: 8.9 µM
HCT-15
  GI50: 6.3 µM
HT-29
  GI50: 19.2 µM
KM12
  GI50: 10.1 µM
SW-620
  GI50: 7.9 µM
SF-268
  GI50: 7.2 µM
SF-295
  GI50: 16.4 µM
SNB-19
  GI50: 35.6 µM
SNB-75
  GI50: 46 µM
U-251
  GI50: 11.5 µM
LOX IMVI
  GI50: 6.5 µM
Malme-3M
  GI50: 13.3 µM
M14
  GI50: 8.9 µM
SK-MEL-28
  GI50: 22.2 µM
SK-MEL-5
  GI50: < 0.005 µM
UACC-62
  GI50: 7.6 µM
OVCAR-3
  GI50: 20.2 µM
OVCAR-4
  GI50: 31 µM
OVCAR-8
  GI50: 11.7 µM
SK-OV-3
  GI50: 20 µM
786-0
  GI50: 12.9 µM
ACHN
  GI50: 8.5 µM
CAKI-1
  GI50: 15.9 µM
SN12C
  GI50: 8.1 µM
TK-10
  GI50: 12.4 µM
UO-31
  GI50: 10 µM
PC-3
  GI50: 19.4 µM
DU-145
  GI50: 8 µM
MDA-MB-231
  GI50: 10.8 µM
MDA-MB-435
  GI50: 14.4 µM
BT-549
  GI50: 9 µM
T47D
  GI50: 4.1 µM
